Reference: paper PMC3873001 (Bioorganic & medicinal chemistry, 2013)

Columns and labels:
[1] = test system: T. cruzi amastigotes (Tulahuen C4) in infected L6 myoblasts; experiment: In vitro growth inhibition of T. cruzi amastigotes in infected L6 myoblasts; format: cell-based; details: for IC50: Trypanosoma cruzi, TULAHUEN, L6, read-out: T. cruzi IC-50; for reduction of antichagasic activity compared to 3-nitrotriazole counterpart: 2-nitroimidazole analog vs 3-nitrotriazole counterpart (13 vs 9; 14 vs 11); for reduction of antichagasic activity compared to 5: compared to compound 5
[2] = test system: T. b. rhodesiense bloodstream form trypomastigotes (STIB 900); experiment: In vitro growth inhibition of T. b. rhodesiense bloodstream form trypomastigotes; format: cell-based, Trypanosoma b. rhodesiense; details: for SI (T.b.rhod.): SI = IC50 in L6 cells / IC50 in T.b. rhodesiense; for IC50: Trypanosoma brucei, RHODESIENSE|STIB900, read-out: T.b.rhod. IC-50; for activity designation against T.b. rhodesiense: TDR criteria on IC50; for reduction of anti-HAT activity compared to 3-nitrotriazole counterpart: 2-nitroimidazole analog vs 3-nitrotriazole counterpart (13 vs 9; 14 vs 11)
[3] = test system: L. donovani axenic amastigotes (MHOM-ET-67/L82); experiment: In vitro growth inhibition of axenically cultured L. donovani amastigotes; format: cell-based, Leishmania donovani; details: for IC50: Leishmania donovani, read-out: L.don. axen. IC-50; for SI (L.don. axen.): SI = IC50 in L6 cells / IC50 in L. donovani
[4] = Cytotoxicity assessment using L6 cells; format: cell-based; details: rat, L6 cells (rat skeletal myoblasts)
In short: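 Rat skeletal myoblasts (L6) were tested for growth inhibition as the host-cell toxicity counterpart to the parasite assays. IC50 was calculated by linear regression from sigmoidal dose-inhibition curves. Values are means of two independent assays, varying by less than ±50%.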

Cl.Cl.O=[N+]([O-])c1ncn(CCCN2CCN(c3ccc(C(F)(F)F)cc3)CC2)n1 [Compound 3]
IC50 [1]: 0.04 µM
SI (T.b.rhod.) [2]: 10
IC50 [2]: 5.33 µM
IC50 [3]: 25.9 µM
SI (L.don. axen.) [3]: 2

Cl.Cl.Cl.Cl.O=[N+]([O-])c1ncn(CCCN2CCN(c3ccc(Cl)c(Cl)c3)CC2)n1 [Compound 7, 1-(3,4-dichlorophenyl)-4-[3-(3-nitro-1H-1,2,4-triazol-1-yl)propyl]piperazine dihydrochloride]
activity designation against T.b. rhodesiense [2]: active

O=[N+]([O-])c1ncn(CCCCNc2nc3ccc(Cl)cc3s2)n1 [Compound 17, 6-chloro-N-[4-(3-nitro-1H-1,2,4-triazol-1-yl)butyl]-1,3-benzothiazol-2-amine]
activity designation against T.b. rhodesiense [2]: active

COc1ccc(N2CCN(CCCn3ccnc3[N+](=O)[O-])CC2)cc1.Cl.Cl [Compound 13, 1-(4-methoxyphenyl)-4-[3-(2-nitro-1H-imidazol-1-yl)propyl]piperazine dihydro-chloride]
reduction of antichagasic activity compared to 3-nitrotriazole counterpart [1]: about 62 fold
reduction of anti-HAT activity compared to 3-nitrotriazole counterpart [2]: ~2 fold

O=[N+]([O-])c1ncn(CCCN2CCN(c3ccncc3)CC2)n1 [Compound 6, 1-[3-(3-nitro-1H-1,2,4-triazol-1-yl)propyl]-4-(pyridin-4-yl)piperazine]
reduction of antichagasic activity compared to 5 [1]: more than 10 fold

Cl.Cl.O=[N+]([O-])c1ncn(CCCN2CCN(Cc3ccc(C(F)(F)F)cc3)CC2)n1 [Compound 1]
IC50 [1]: 0.34 µM
IC50 [4]: > 191 µM
IC50 [2]: 1.38 µM
IC50 [3]: 58.1 µM
SI (L.don. axen.) [3]: >3

Cl.Cl.O=[N+]([O-])c1ncn(CCCN2CCN(c3ncccn3)CC2)n1 [Compound 4, 2-{4-[3-(3-nitro-1H-1,2,4-triazol-1-yl)propyl]piperazin-1-yl}pyrimidine dihydrochloride]
reduction of antichagasic activity compared to 5 [1]: 2 fold

COc1ccc(N2CCN(CCCn3cnc([N+](=O)[O-])n3)CC2)cc1 [Compound 9, 1-(4-methoxyphenyl)-4-[3-(3-nitro-1H-1,2,4-triazol-1-yl)propyl]piperazine dihydro-chloride]
IC50 [4]: 125 µM

O=[N+]([O-])c1ncn(CCCNc2nc3ccc(Cl)cc3s2)n1 [Compound 15, 6-chloro-N-[3-(3-nitro-1H-1,2,4-triazol-1-yl)propyl]-1,3-benzothiazol-2-amine]
activity designation against T.b. rhodesiense [2]: active
activity designation against L. donovani ([3]; TDR criteria on IC50): moderately active (IC50 = 1.0-6.0 μM)

O=[N+]([O-])c1nccn1CCCCNc1nc2ccc(Cl)cc2s1 [Compound 20, 6-chloro-N-[4-(2-nitro-1H-imidazol-1-yl)butyl]-1,3-benzothiazol-2-amine]
IC50 [3]: 7.3 µM

Cl.Cl.Cl.Cl.O=[N+]([O-])c1nccn1CCCN1CCN(Cc2ccc(Cl)c(Cl)c2)CC1 [Compound 14, 1-[(3,4-dichlorophenyl)methyl]-4-[3-(2-nitro-1H-imidazol-1-yl)propyl]piperazine dihydrochloride]
reduction of antichagasic activity compared to 3-nitrotriazole counterpart [1]: about 33 fold
reduction of anti-HAT activity compared to 3-nitrotriazole counterpart [2]: ~14 fold

Cl.Cl.O=[N+]([O-])c1ncn(CCCCN2CCN(Cc3ccc(C(F)(F)F)cc3)CC2)n1 [Compound 2]
IC50 [1]: 0.412 µM
SI (T.b.rhod.) [2]: 99
IC50 [2]: 1.2 µM
IC50 [3]: 44.5 µM
SI (L.don. axen.) [3]: 3
